Measured values as given in article PMC3100417 (Biomaterials, 2011).

Key:
radiolabeled lipoplexes = experiment: DNA binding and release of lipoplexes to hydrogel surfaces; details: for amount of bound DNA retained: release study, by day 6
Summary of the method: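 Cell-free hydrogels carrying 5 mM RDG, KDKG, K4 or K8 peptide, washed immediately and after 1 h swelling in uDMEM. Radiolabelled TransFast–plasmid lipoplexes in uDMEM added at 2 µg DNA/well for 2 h at room temperature. Unbound solution removed and scintillation-counted. Gels washed twice with uDMEM immediately and at 2, 4 and 6 h, then sampled periodically with replacement for 6 days. Counts converted to DNA via standard curve.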

Recombinant rat β-NGF = Recombinant rat β-NGF (Rattus norvegicus, UniProt P25427); experiment: NGF binding and release from hydrogels; details: for NGF remaining in solution after incubation: 10 ng/well NGF in uDMEM, 2 h, ELISA, 10% PEG hydrogels, 5 mM peptide; for release of NGF from hydrogels: monitored over 48 h after initial binding
Sequence of Recombinant rat β-NGF (P25427 122-241): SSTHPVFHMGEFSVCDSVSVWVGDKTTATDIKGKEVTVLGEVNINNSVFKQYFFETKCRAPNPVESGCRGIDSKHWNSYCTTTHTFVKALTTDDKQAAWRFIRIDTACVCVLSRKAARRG
Summary of the method: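 Recombinant rat β-NGF at 0.05 µg/mL final in uDMEM added. Media collected with replacement at 2, 4, 6, 24 and 48 h and stored at −80 °C. Sandwich ELISA gave bound NGF and cumulative release.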

[1] = cited from earlier work

Substance | amount of bound DNA retained (radiolabeled lipoplexes) [%] | NGF remaining in solution after incubation (Recombinant rat β-NGF) [ng] | release of NGF from hydrogels (Recombinant rat β-NGF) | diffusivity of NGF, DN [1] | rate constant for NGF degradation, kdeg ([1]; in buffered solution) [s⁻¹] | mean quantity of vector bound, greater than KDKG and RDG conditions (radiolabeled lipoplexes; throughout the 6-day release study)
GCGYGKKKKKKKK [K8] | 41 | 3.2 | lowest | – | – | –
NGF: nerve growth factor protein | – | – | – | 12 × 10^−7 cm^2/s | 4.83e-05 | –
GCGYGRDGSPG [reference compound] | 20 | 3.8 | – | – | – | –
GCGKKKK [K4] | – | 3.4 | intermediate between the RDG and K8 conditions | – | – | approximately 5%
